In paper PMC2822702 (Biochimica et biophysica acta, 2009):
Where a chain is given by its changes, count along the chain named. Numbers in names are those of the source.

T1: wt Bid (Mus musculus, UniProt P70444)
T1 sequence (P70444 1-195): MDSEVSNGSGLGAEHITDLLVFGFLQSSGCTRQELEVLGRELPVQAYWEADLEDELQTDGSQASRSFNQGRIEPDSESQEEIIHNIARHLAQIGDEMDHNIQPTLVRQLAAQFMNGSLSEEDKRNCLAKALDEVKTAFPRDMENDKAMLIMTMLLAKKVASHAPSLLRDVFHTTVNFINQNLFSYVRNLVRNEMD

T2: Bid K157E (Mus musculus, UniProt P70444, K157E)
T2 sequence (P70444 1-195 K157E): T1 sequence (P70444 1-195) with K157E

T3: Bid R187E (Mus musculus, UniProt P70444, R187E)
T3 sequence (P70444 1-195 R187E): T1 sequence (P70444 1-195) with R187E

B1: wt Bid: recombinant full-length wild type mouse Bid with N-terminal six-histidine tag (protein, UniProt P70444 1-195, looked up)
chain: T1 sequence (P70444 1-195)
modifications: full-length N-terminal His6 tag
B2: R187E Bid: recombinant mouse Bid, arginine 187 replaced by glutamic acid (protein, UniProt P70444 1-195, looked up, variant R187E)
BH3-interacting domain death …: T1 sequence (P70444 1-195) with R187E
B3: K157E Bid YFP: C-terminal YFP-tagged full-length mouse Bid K157E expressed by transfection (protein, UniProt P70444 1-195, looked up, variant K157E)
chain: T1 sequence (P70444 1-195) with K157E
modifications: full-length C-terminal YFP fusion
B4: R187E Bid YFP: C-terminal YFP-tagged full-length mouse Bid R187E expressed by transfection (protein, UniProt P70444 1-195, looked up, variant R187E)
chain: T1 sequence (P70444 1-195) with R187E
modifications: full-length C-terminal YFP tag
B5: wt Bid YFP: C-terminal YFP-tagged full-length wild type mouse Bid expressed by transfection (protein, UniProt P70444 1-195, looked up)
chain: T1 sequence (P70444 1-195)
modifications: full-length C-terminal YFP tag
B6: K157E Bid: recombinant mouse Bid, lysine 157 replaced by glutamic acid (protein, UniProt P70444 1-195, looked up, variant K157E)
BH3-interacting domain death …: T1 sequence (P70444 1-195) with K157E

Experiments:
[1] = molecular target: T1, wt Bid; assay: ADIFAB fluorescence quenching; format: binding; conditions: recombinant mouse wt Bid, ADIFAB 0.2 μM, room temperature
Procedure, shortened: (§1)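 Recombinant N-terminal His6-tagged mouse Bid was expressed in E. coli BL21(DE3)pLysS and purified on a chelating affinity column. ADIFAB at 0.2 μM in 10 mM Tris pH 8.0, 0.15 M NaCl, 1 mM EGTA was run alone or with Bid at 22–24 °C. Lipid ligand was titrated with excitation at 390 nm and emission read at 410–610 nm. Kd was taken from Stern–Volmer (F0/F) slopes.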

[2] = molecular target: T2, Bid K157E; assay: ADIFAB fluorescence quenching; format: binding; conditions: recombinant mouse Bid K157E mutant, ADIFAB 0.2 μM, room temperature
Procedure, shortened: as §1

[3] = molecular target: T3, Bid R187E; assay: ADIFAB fluorescence quenching; format: binding; conditions: recombinant mouse Bid R187E mutant, ADIFAB 0.2 μM, room temperature
Procedure, shortened: as §1

[4] = system: mouse liver mitochondria; assay: Cell-free assay of cytochrome c release from isolated mitochondria; format: biochemical; conditions: for release of cytochrome c: 200 nM full-length recombinant Bid protein, no exogenous lysolipids, 15 min
Procedure, shortened: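 They were incubated 15 min at 22 °C with 200 nM recombinant full-length mouse Bid plus 2 μM LPC-C16 added from ethanol, then pelleted. Supernatant cytochrome c was immunoblotted and quantified by densitometry (n=3, t-test), with controls of 500 μM LPC-C16 and no Bid.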

[5] = system: FSK7 mouse mammary epithelial cells; assay: Anoikis of mammary epithelial cells expressing YFP-tagged Bid; format: cell-based; conditions: FL Bid YFP over-expressed, 5 h detached
Procedure, shortened: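 FSK7 cells were grown in DMEM/F-12 with 5 ng/ml EGF, 5 μg/ml insulin and 2% FCS at 37 °C, 5% CO₂. They were lipofected with C-terminal YFP-tagged full-length Bid or YFP alone. At 18 h post-transfection cells were detached onto polyHEMA for 5 h, cytospun, PFA-fixed and Hoechst-stained. Apoptosis was scored by nuclear morphology as mean ± SEM.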

Row | Molecule | Kd [1] [µM] | Kd [2] [µM] | Kd [3] [µM] | release of cytochrome c [4] | other results
1 | CCCCCCCC/C=C\CCCCCCCC(=O)OC[C@@H](O)COP(=O)(O)OCC(O)CO (stereo partly drawn) [LPG-C18, 1-oleyl-LPG] | 0.08 | 0.2 | 0.1 |  | 
2 | CCCCCCCCCCCCCCCC(=O)OC[C@@H](O)COP(=O)([O-])OCC[N+](C)(C)C [LPC-C16, 1-palmitoyl-LPC] | ~4 | ~4 | 5.5 |  | enhancement of cytochrome c release ([4]; 2 μM LPC-C16 with 200 nM K157E FL Bid): much stronger enhancement; increase in capacity of releasing cytochrome c ([4]; 2 μM LPC-C16 with 200 nM R187E FL Bid): ~2 fold; increase in capacity of releasing cytochrome c ([4]; 2 μM LPC-C16 with 200 nM wt FL Bid): ~2 fold
3 | monolysocardiolipin [MCL] | 1.3 | 1.8 | ~1.4 |  | 
4 | B1 |  |  |  | some release of cytochrome c | 
5 | B2 |  |  |  | some release of cytochrome c | 
6 | B3 |  |  |  |  | sensitisation to anoikis compared with wt Bid [5]: no difference
7 | B4 |  |  |  |  | sensitisation to anoikis compared with wt Bid [5]: no difference
8 | B5 |  |  |  |  | apoptosis (cell death) after detachment ([5]; nuclear morphology): around 85%
9 | B6 |  |  |  | did not release cytochrome c | 
